Measured values from ChEMBL document CHEMBL1148401, “Synthesis and structure-activity relationships of novel arylpiperazines as potent and selective agonists of the melanocortin subtype-4 receptor” (J Med Chem, 2004).

Key:
Melanocortin receptor 4 [1] = target: T1, Melanocortin receptor 4 (Homo sapiens, UniProt P32245); assay: Agonistic potency towards human melanocortin 4 receptor, determined by 50% maximum cAMP release; assay type: functional
How it was run: (§1)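 HEK293 cells stably expressing human MC3 or MC4 receptor, suspended in HBSS/0.1% BSA/10 mM HEPES at 1 × 10⁶ cells/mL. Compound serial dilutions 10 µM to 0.1 nM; NDP-α-MSH control agonist 100 nM to 1 pM. 20 min at 37 °C, quenched with sodium acetate/Triton X-100. cAMP by SPA competition with ¹²⁵I-cAMP, 12 h. EC50 at 50% maximal cAMP release, n = 2, ± SEM.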

Melanocortin receptor 4 [2] = target: T1, Melanocortin receptor 4; assay: Binding affinity towards human melanocortin 4 receptor using [125I]NDP-alpha-MSH as a radioligand in HEK293 cells; assay type: cell-based
How it was run: (§2)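 Membranes from HEK293 cells stably expressing human MC1, MC3, MC4 or MC5 receptor, 0.5-5.0 µg protein, with 100 pM ¹²⁵I-NDP-α-MSH and WGA SPA beads. Buffer 25 mM HEPES pH 7.5, 10 mM CaCl₂, 0.3% BSA. Compound 30 µM to 300 pM. 10 h at room temperature, scintillation counting. Four-parameter logistic IC50 converted to Ki by Cheng-Prusoff; n = 2 or 4, ± SEM.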

Melanocortin receptor 3 [3] = target: T2, Melanocortin receptor 3 (Homo sapiens, UniProt P41968); assay: Agonistic potency towards human Melanocortin 3 receptor (MC3R) was determined by 50% maximum cAMP release; assay type: functional; how it was run: as §1
[4] = target: Melanocyte-stimulating hormone receptor (Homo sapiens, UniProt Q01726); assay: Binding affinity towards human Melanocortin 1 receptor (MC1R) using [125I]NDP-alpha-MSH as a radioligand in membranes of HEK 293 cells; assay type: cell membranes, HEK293; how it was run: as §2
Melanocortin receptor 5 = Melanocortin receptor 5 (Homo sapiens, UniProt P33032); assay: Binding affinity towards human Melanocortin 5 receptor (MC5R) using [125I]NDP-alpha-MSH as a radioligand in membranes of HEK 293 cells; assay type: cell membranes, HEK293; how it was run: as §2
Melanocortin receptor 3 [5] = target: T2, Melanocortin receptor 3; assay: Binding affinity towards human Melanocortin 3 receptor (MC3R) using [125I]NDP-alpha-MSH as a radioligand in membranes of HEK 293 cells; assay type: cell membranes, HEK293; how it was run: as §2
[6] = Volume distribution in fischer rats at 5 mg/kg dose, administered intravenously; assay type: ADME, organism-based; set-up: dose 5 mg/kg, route intravenous; settings: rat, in vivo, iv, read-out: Volume distribution
How it was run: (§3)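 Fischer 344 rats, n = 3 per route: 5 mg/kg iv, or 30 mg/kg by gavage in 10% acacia. Retro-orbital blood into heparinized syringes at 0.5, 1, 2, 6 h after oral dosing and 0.083, 1, 2, 4, 6, 8, 24 h after iv dosing. Plasma stored at -70 °C and quantified by electrospray LC/MS/MS against standards by least-squares regression.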

[7] = Clearance in fischer rats at 5 mg/kg dose, administered intravenously; assay type: ADME, organism-based; set-up: dose 5 mg/kg, route intravenous; settings: rat, in vivo, iv; how it was run: as §3
[8] = Oral bioavailability in fischer rats at 30 mg/kg dose, administered perorally; assay type: ADME, organism-based; settings: rat, in vivo, read-out: Bioavailabiility; how it was run: as §3
[9] = Half-life in fischer rats at 5 mg/kg dose, administered intravenously; assay type: ADME, organism-based; set-up: dose 5 mg/kg, route intravenous; settings: rat, in vivo, iv; how it was run: as §3
[10] = Tmax in fischer rats at 30 mg/kg dose, administered orally; settings: rat, in vivo, po

T1 sequence (P32245 whole entry): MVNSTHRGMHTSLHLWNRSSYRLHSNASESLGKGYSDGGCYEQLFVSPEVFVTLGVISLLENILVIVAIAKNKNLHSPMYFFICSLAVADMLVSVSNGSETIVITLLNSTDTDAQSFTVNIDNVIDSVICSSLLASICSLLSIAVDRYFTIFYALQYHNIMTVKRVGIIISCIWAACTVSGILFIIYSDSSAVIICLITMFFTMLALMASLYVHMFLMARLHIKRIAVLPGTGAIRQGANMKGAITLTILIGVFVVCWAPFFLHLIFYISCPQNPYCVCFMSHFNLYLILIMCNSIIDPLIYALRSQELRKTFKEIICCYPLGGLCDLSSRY
Sequence of Melanocyte-stimulating hormone receptor (Q01726 whole entry): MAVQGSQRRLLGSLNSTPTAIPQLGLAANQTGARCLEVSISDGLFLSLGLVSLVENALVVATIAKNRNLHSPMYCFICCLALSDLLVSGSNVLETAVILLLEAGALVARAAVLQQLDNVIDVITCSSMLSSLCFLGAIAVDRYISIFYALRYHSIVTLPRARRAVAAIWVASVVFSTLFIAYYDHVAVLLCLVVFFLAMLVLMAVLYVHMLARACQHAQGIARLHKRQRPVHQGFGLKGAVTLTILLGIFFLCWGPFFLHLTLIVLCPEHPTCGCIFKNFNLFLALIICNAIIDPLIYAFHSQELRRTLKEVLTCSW
Sequence of Melanocortin receptor 5 (P33032 whole entry): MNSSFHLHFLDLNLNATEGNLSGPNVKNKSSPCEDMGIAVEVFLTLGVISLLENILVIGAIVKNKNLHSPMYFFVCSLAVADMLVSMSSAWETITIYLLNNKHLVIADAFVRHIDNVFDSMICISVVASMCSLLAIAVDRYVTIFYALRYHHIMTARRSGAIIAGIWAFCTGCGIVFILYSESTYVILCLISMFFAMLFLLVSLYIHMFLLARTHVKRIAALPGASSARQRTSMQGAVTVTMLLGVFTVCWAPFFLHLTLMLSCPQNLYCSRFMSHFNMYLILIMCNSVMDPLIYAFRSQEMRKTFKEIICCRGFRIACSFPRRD
T2 sequence (P41968 whole entry): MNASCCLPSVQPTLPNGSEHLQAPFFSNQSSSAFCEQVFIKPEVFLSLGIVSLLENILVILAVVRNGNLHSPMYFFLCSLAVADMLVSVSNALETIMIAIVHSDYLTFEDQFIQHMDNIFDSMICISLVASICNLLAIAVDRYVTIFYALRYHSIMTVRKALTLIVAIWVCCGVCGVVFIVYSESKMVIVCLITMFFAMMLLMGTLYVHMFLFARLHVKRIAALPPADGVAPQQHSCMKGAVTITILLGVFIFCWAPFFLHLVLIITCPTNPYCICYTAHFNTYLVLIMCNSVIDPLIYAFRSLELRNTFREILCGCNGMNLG

Row | EC50 (Melanocortin receptor 4 [1]) [nM] | Ki (Melanocortin receptor 4 [2]) [nM] | Structure (SMILES) | further results
1 | 1300 | 1700 | Cc1ccccc1N1CCN(C(=O)[C@@H](Cc2ccc(Cl)cc2)NC(=O)[C@H]2Cc3ccccc3CN2)CC1 | 
2 | 14 | 110 | O=C(N[C@H](Cc1ccc(Cl)cc1)C(=O)N1CCN(c2ccccc2Cn2ccnc2)CC1)[C@H]1Cc2ccccc2CN1 | EC50 (Melanocortin receptor 3 [3]): 1600 nM; Ki [4]: 4000 nM; Ki (Melanocortin receptor 5): 700 nM; Ki (Melanocortin receptor 3 [5]): 3600 nM
3 | 14 | 34 | CCN(CC)Cc1ccccc1N1CCN(C(=O)[C@@H](Cc2ccc(Cl)cc2)NC(=O)[C@H]2Cc3ccccc3CN2)CC1 | 
4 | 200 | 1700 | Nc1ccccc1N1CCN(C(=O)[C@@H](Cc2ccc(Cl)cc2)NC(=O)[C@H]2Cc3ccccc3CN2)CC1 | 
5 | 7 | 60 | CN(C)Cc1ccccc1N1CCN(C(=O)[C@@H](Cc2ccc(Cl)cc2)NC(=O)[C@H]2Cc3ccccc3CN2)CC1 | EC50 (Melanocortin receptor 3 [3]): 1800 nM; Ki [4]: > 20000 nM; Ki (Melanocortin receptor 5): 1400 nM; Ki (Melanocortin receptor 3 [5]): 7000 nM
6 | 34 | 350 | C[C@H](O)c1ccccc1N1CCN(C(=O)[C@@H](Cc2ccc(Cl)cc2)NC(=O)[C@H]2Cc3ccccc3CN2)CC1 | 
7 | 37 | 27 | O=C(N[C@H](Cc1ccc(Cl)cc1)C(=O)N1CCN(c2ccccc2CN2CCCCC2)CC1)[C@H]1Cc2ccccc2CN1 | 
8 | 48 | 210 | CS(=O)(=O)NCc1ccccc1N1CCN(C(=O)[C@@H](Cc2ccc(Cl)cc2)NC(=O)[C@H]2Cc3ccccc3CN2)CC1 | 
9 | 400 | 640 | O=C(N[C@H](Cc1ccc(Cl)cc1)C(=O)N1CCN(c2ccccc2Oc2ccccc2)CC1)[C@H]1Cc2ccccc2CN1 | 
10 | 210 | 2400 | O=C(N[C@H](Cc1ccc(Cl)cc1)C(=O)N1CCN(c2ccccc2[N+](=O)[O-])CC1)[C@H]1Cc2ccccc2CN1 | 
11 | 140 | 530 | Cn1ccnc1COc1ccccc1N1CCN(C(=O)[C@@H](Cc2ccc(Cl)cc2)NC(=O)[C@H]2Cc3ccccc3CN2)CC1 | 
12 | 150 | 640 | O=C(N[C@H](Cc1ccc(Cl)cc1)C(=O)N1CCN(c2ccccc2OCc2ccccc2)CC1)[C@H]1Cc2ccccc2CN1 | 
13 | 98 | 230 | CN(C)CCOc1ccccc1N1CCN(C(=O)[C@@H](Cc2ccc(Cl)cc2)NC(=O)[C@H]2Cc3ccccc3CN2)CC1 | 
14 | 71 | 1100 | COc1ccccc1N1CCN(C(=O)[C@@H](Cc2ccc(Cl)cc2)NC(=O)[C@H]2Cc3ccccc3CN2)CC1 | 
15 | 145 | 1300 | CCc1ccccc1N1CCN(C(=O)[C@@H](Cc2ccc(Cl)cc2)NC(=O)[C@H]2Cc3ccccc3CN2)CC1 | 
16 | 110 | 720 | CC(C)c1ccccc1N1CCN(C(=O)[C@@H](Cc2ccc(Cl)cc2)NC(=O)[C@H]2Cc3ccccc3CN2)CC1 | 
17 | 21 | 140 | Cc1nccn1Cc1ccccc1N1CCN(C(=O)[C@@H](Cc2ccc(Cl)cc2)NC(=O)[C@H]2Cc3ccccc3CN2)CC1 | 
18 | 360 | 6600 | O=C(N[C@H](Cc1ccc(Cl)cc1)C(=O)N1CCN(c2ccccc2)CC1)[C@H]1Cc2ccccc2CN1 | 
19 | 490 | 1900 | O=C(N[C@H](Cc1ccc(Cl)cc1)C(=O)N1CCN(c2ccccc2O)CC1)[C@H]1Cc2ccccc2CN1 | 
20 | 93 | 460 | CC(C)Oc1ccccc1N1CCN(C(=O)[C@@H](Cc2ccc(Cl)cc2)NC(=O)[C@H]2Cc3ccccc3CN2)CC1 | 
21 | 16 | 220 | CS(=O)(=O)Nc1ccccc1N1CCN(C(=O)[C@@H](Cc2ccc(Cl)cc2)NC(=O)[C@H]2Cc3ccccc3CN2)CC1 | Vd [6]: 4.5 L/kg; clearance [7]: 43 mL/min/kg; bioavailability [8]: 30%; half-life [9]: 1.7 h; EC50 (Melanocortin receptor 3 [3]): 2000 nM; Ki [4]: 12000 nM; Ki (Melanocortin receptor 5): 1200 nM; Tmax [10]: 3 h; Ki (Melanocortin receptor 3 [5]): 8800 nM
22 | 44 | 1100 | CN(C)c1ccccc1N1CCN(C(=O)[C@@H](Cc2ccc(Cl)cc2)NC(=O)[C@H]2Cc3ccccc3CN2)CC1 | 
23 | 8 | 35 | CCCN(CCC)Cc1ccccc1N1CCN(C(=O)[C@@H](Cc2ccc(Cl)cc2)NC(=O)[C@H]2Cc3ccccc3CN2)CC1 | 
24 | 44 | 170 | Cn1ccnc1Cc1ccccc1N1CCN(C(=O)[C@@H](Cc2ccc(Cl)cc2)NC(=O)[C@H]2Cc3ccccc3CN2)CC1 | 
25 | 44 | 340 | C[C@@H](O)c1ccccc1N1CCN(C(=O)[C@@H](Cc2ccc(Cl)cc2)NC(=O)[C@H]2Cc3ccccc3CN2)CC1 | 
26 | 39 | 24 | O=C(N[C@H](Cc1ccc(Cl)cc1)C(=O)N1CCN(c2ccccc2CN2CCCC2)CC1)[C@H]1Cc2ccccc2CN1 | 
27 | 150 | 630 | O=C(N[C@H](Cc1ccc(Cl)cc1)C(=O)N1CCN(c2ccccc2CO)CC1)[C@H]1Cc2ccccc2CN1 | 
28 | 40 | 570 | CCOc1ccccc1N1CCN(C(=O)[C@@H](Cc2ccc(Cl)cc2)NC(=O)[C@H]2Cc3ccccc3CN2)CC1 | 
